Assay results as given in ChEMBL document CHEMBL1157458, “Exploring the substituent effects on a novel series of C1'-dimethyl-aryl Delta8-tetrahydrocannabinol analogs” (Bioorg Med Chem, 2008).

What was measured:
[1] = target: Cannabinoid receptor 1 (Homo sapiens, UniProt P21554); experiment: Displacement of [3H]CP-55940 from human CB1 receptor expressed in HEK293 cells; assay type: cell-based
[2] = target: Cannabinoid receptor 2 (Homo sapiens, UniProt P34972); experiment: Displacement of [3H]CP-55940 from human CB2 receptor expressed in CHO-K1 cells; assay type: cell-based
[3] = species on record: Homo sapiens; experiment: Selectivity ratio of Ki for human CB1 receptor to Ki for human CB2 receptor
[4] = Cytotoxicity against human U87 cells by side flank model relative to control; assay type: functional, U-87MG ATCC; details: U-87 MG
[5] = test system: T98G; experiment: Cytotoxicity against human T98G cells assessed as cell death after 18 hrs; assay type: functional, cell-based
Outline: (§1)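 Glioma lines (U-87MG, T98G, LN-229, DBTRG-O5MG, primary MT310) plated at 70% confluency in 100 µl supplemented medium, left overnight at 37 °C to adhere. Cells were then exposed to escalating drug amounts for 18 h. Viability was measured by CCK-8 absorbance at 450 nm relative to untreated controls. Values are the mean of three data points per determination, three independent determinations.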

[6] = Cytotoxicity against human LN229 cells assessed as cell death after 18 hrs; assay type: functional, cell-based; details: LN-229, 18 h; outline: as §1
[7] = Cytotoxicity against human DBTRG-O5MG cells assessed as cell death after 18 hrs; assay type: functional, cell-based; outline: as §1
[8] = Cytotoxicity against human MT310 cells assessed as cell death after 18 hrs; assay type: functional, cell-based; outline: as §1
[9] = Cytotoxicity against human U87MG cells assessed as cell death after 18 hrs; assay type: functional, U-87MG ATCC; outline: as §1

Sequence of Cannabinoid receptor 2 (P34972 whole entry): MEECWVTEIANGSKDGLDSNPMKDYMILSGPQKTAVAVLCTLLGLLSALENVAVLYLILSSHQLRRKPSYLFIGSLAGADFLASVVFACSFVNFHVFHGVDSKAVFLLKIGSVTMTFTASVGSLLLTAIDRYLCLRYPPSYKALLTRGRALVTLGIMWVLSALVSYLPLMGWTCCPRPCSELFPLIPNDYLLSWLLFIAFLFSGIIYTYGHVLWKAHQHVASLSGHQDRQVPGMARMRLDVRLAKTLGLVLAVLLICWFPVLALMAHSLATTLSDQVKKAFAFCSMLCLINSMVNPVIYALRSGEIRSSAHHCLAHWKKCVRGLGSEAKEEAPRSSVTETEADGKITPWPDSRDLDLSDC
Sequence of Cannabinoid receptor 1 (P21554 whole entry): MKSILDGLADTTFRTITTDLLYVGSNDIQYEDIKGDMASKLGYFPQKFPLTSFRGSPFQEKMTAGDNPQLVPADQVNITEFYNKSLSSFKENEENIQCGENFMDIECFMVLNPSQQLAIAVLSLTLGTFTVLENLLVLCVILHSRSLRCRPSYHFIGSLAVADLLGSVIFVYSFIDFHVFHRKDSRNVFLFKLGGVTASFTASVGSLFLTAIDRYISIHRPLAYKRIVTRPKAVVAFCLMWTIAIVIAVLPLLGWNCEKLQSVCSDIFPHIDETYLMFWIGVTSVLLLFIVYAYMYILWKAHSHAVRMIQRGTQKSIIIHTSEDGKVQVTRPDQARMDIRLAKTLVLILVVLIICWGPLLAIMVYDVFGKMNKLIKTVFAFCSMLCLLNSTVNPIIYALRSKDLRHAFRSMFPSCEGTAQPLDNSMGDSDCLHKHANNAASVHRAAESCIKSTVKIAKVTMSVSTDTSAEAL

| Compound | Ki [1] | Ki [2] | Ratio Ki [3] | EC50 [4] | EC50 [5] | EC50 [6] | EC50 [7] | EC50 [8] | Activity [9] |
| --- | --- | --- | --- | --- | --- | --- | --- | --- | --- |
| CCCc1ccc(C(C)(C)c2cc(O)c3c(c2)OC(C)(C)[C@@H]2CC=C(C)C[C@@H]32)cc1 | 1.77 nM | 7.83 nM | 0.23 | 3170 nM | 3630 nM | 2440 nM | 3580 nM | 6460 nM |  |
| CC1=CC[C@@H]2[C@@H](C1)c1c(O)cc(C(C)(C)c3ccc(Cl)cc3)cc1OC2(C)C | 18.8 nM | 1.68 nM | 11.2 | 3270 nM | 3400 nM | 2870 nM | 4610 nM | 7310 nM |  |
| CC1=CC[C@@H]2[C@@H](C1)c1c(O)cc(C(C)(C)c3cccc(C)c3)cc1OC2(C)C | 2.53 nM | 1.13 nM | 2.24 |  |  |  |  |  |  |
| CC1=CC[C@@H]2[C@@H](C1)c1c(O)cc(C(C)(C)c3ccc(F)cc3)cc1OC2(C)C | 76.1 nM | 12.4 nM | 6.14 | 2550 nM | 3300 nM | 2020 nM | 3080 nM | 8780 nM |  |
| CC1=CC[C@@H]2[C@@H](C1)c1c(O)cc(C(C)(C)c3cc(C)cc(C)c3)cc1OC2(C)C | 11 nM | 7.45 nM | 1.48 |  |  |  |  |  |  |
| CC1=CC[C@@H]2[C@@H](C1)c1c(O)cc(C(C)(C)c3cccs3)cc1OC2(C)C | 1.08 nM | 0.27 nM | 4 | 1830 nM | 2210 nM | 2020 nM | 2670 nM | 4100 nM |  |
| CC1=CC[C@@H]2[C@@H](C1)c1c(O)cc(C(C)(C)c3ccc(Br)cc3)cc1OC2(C)C | 5.03 nM | 1.54 nM | 3.26 |  |  |  |  |  |  |
| CC1=CC[C@@H]2[C@@H](C1)c1c(O)cc(C(C)(C)c3cccc(Cl)c3)cc1OC2(C)C | 2.8 nM | 3.54 nM | 0.79 |  |  |  |  |  |  |
| CC1=CC[C@@H]2[C@@H](C1)c1c(O)cc(C(C)(C)c3cccc(Br)c3)cc1OC2(C)C | 1.59 nM | 0.54 nM | 2.94 |  |  |  |  |  |  |
| CC1=CC[C@@H]2[C@@H](C1)c1c(O)cc(C(C)(C)c3cccc(F)c3)cc1OC2(C)C | 5.26 nM | 0.9 nM | 5.84 |  |  |  |  |  |  |
| CC1=CC[C@@H]2[C@@H](C1)c1c(O)cc(C(C)(C)c3ccc(C#N)cc3)cc1OC2(C)C | 9.25 nM | 2.53 nM | 3.66 |  |  |  |  |  |  |
| CCc1ccc(C(C)(C)c2cc(O)c3c(c2)OC(C)(C)[C@@H]2CC=C(C)C[C@@H]32)cc1 | 1.85 nM | 0.67 nM | 2.76 | 2520 nM | 3230 nM | 1670 nM | 3000 nM | 4110 nM |  |
| CC1=CC[C@@H]2[C@@H](C1)c1c(O)cc(C(C)(C)c3ccc(C)cc3)cc1OC2(C)C | 3.13 nM | 0.88 nM | 3.56 |  |  |  |  |  |  |
| CC1=CC[C@@H]2[C@@H](C1)c1c(O)cc(C(C)(C)c3ccccc3C)cc1OC2(C)C | 34.4 nM | 10.7 nM | 3.23 |  |  |  |  |  |  |
| CC1=CC[C@@H]2[C@@H](C1)c1c(O)cc(C(C)(C)c3ccccc3)cc1OC2(C)C |  |  | 13.5 | 3080 nM | 4680 nM | 2630 nM | 2270 nM | 4290 nM | 75% |
| CC1=CC[C@@H]2[C@@H](C1)c1c(O)cc(C(C)(C)c3cccc(C#N)c3)cc1OC2(C)C | 2.72 nM | 0.91 nM | 2.98 |  |  |  |  |  |  |
| CC1=CC[C@@H]2[C@@H](C1)c1c(O)cc(C(C)(C)c3ccc(C(N)=O)cc3)cc1OC2(C)C |  |  | 1.01 |  |  |  |  |  |  |
